HGIII-sPLA2 inh: human group III sPLA2 inhibitors, primary screen, biochemical, QFRET, BODIPY PC-A2 liposome substrate; QFRET BODIPY PC-A2 liposome hydrolysis, fluorescence; inhibition, % at 12.2 µM; 370,000 compounds, 0.56% hits;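 active = inhibition above mean plus 3 SD of compounds lying within the high and low control bounds, cut at about 19% in these data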;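 also: 0% = median of test compound wells and 100% = no enzyme DMSO wells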
PLC-beta3 inh: human PLC-beta3 inhibitors, primary screen, biochemical, fluorescence; 1-phosphatidylinositol 4,5-bisphosphate phosphodiesterase beta-3 (Homo sapiens), Q01970; Purified PLC-beta3, fluorogenic substrate; inhibition, % at 12.2 µM; 370,000 compounds, 0.18% hits; AID 720704, 2013; in the data active = inhibition above about 11%;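 also: 0% = median of compound wells on plate and 100% = full blocker control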
PLCg1 inh: PLC-gamma1 enzyme inhibitors, primary screen, biochemical, fluorescence, purified enzyme; 1-phosphatidylinositol 4,5-bisphosphate phosphodiesterase gamma-1 (Homo sapiens), P19174; 370,000 compounds, 0.84% hits; fluorogenic substrate; inhibition, % at 12.2 µM
procasp7 counter: procaspase-7 activators, primary screen, counter-screen for procaspase-3 activator project, biochemical, absorbance, HTS, human; 330,000 compounds, 0.093% hits; activation, % at 8.5 µM; recombinant procaspase-7, Ac-DEVD-pNA absorbance 405 nm; D23A/D198A/D206A triple mutant, cannot self-cleave; scale: DMSO 0, 5 µM enzyme 100; Caspase-7 (Homo sapiens), P55210; AID 463210, 2010;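 active = percent activation above the screen-wide mean plus 3 SD, cut at about 25% in these data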
Target sequence (P55210 whole entry D23A/D198A/D206A): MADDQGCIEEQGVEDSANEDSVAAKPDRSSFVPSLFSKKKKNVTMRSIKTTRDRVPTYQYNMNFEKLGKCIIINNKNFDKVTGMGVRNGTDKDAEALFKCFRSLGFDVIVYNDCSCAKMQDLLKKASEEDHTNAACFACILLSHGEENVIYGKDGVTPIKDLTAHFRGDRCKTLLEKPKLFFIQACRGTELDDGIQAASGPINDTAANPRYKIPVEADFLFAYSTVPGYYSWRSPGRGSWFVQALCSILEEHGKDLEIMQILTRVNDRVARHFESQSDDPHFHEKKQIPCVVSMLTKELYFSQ
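Test system: Procaspase-7 triple mutant (PC-7 D3A). Also added: Ac-DEVD-pNA substrate, 400 µM as added. Schedule: 1 h enzyme–compound preincubation and 2 h substrate reaction, both 25 °C. Signal: p-Nitroaniline absorbance at 405 nm, read at 0 and 120 min. Control set: low DMSO alone, high DMSO plus 5 µM PC-7.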
procasp3 activ: activators of human procaspase-3 D3A mutant, primary screen, biochemical, absorbance, PC-3 D3A mutant, single concentration | activation, % at 8.5 µM | recombinant procaspase-3 D3A, Ac-DEVD-pNA absorbance 405 nm | AID 463141, 2010 | 330,000 compounds, 0.11% hits | Caspase-3 (Homo sapiens), P42574;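 active = activation above the mean of all tested compounds plus 3 SD, cut at about 21% in these data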;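 also: 0% = DMSO alone and 100% = DMSO wells spiked with extra 5 µM PC-3 D3A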
Target sequence (P42574 whole entry D9A/D28A/D175A): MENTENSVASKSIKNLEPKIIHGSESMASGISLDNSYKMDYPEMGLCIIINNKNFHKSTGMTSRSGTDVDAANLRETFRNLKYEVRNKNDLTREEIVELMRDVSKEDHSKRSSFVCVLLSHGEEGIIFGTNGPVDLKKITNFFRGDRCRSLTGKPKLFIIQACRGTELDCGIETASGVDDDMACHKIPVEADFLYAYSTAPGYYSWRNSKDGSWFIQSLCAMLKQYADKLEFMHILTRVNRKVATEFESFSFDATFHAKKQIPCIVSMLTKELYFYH
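Assay system: Autoprocessing-dead procaspase-3 D3A mutant enzyme; also added: Ac-DEVD-pNA; doses: one concentration, 8.5 µM nominal, 0.8% DMSO; times: 1 h compound preincubation, 2 h substrate hydrolysis at 25 °C; technique: 405 nm absorbance of p-nitroaniline, reads at 0 and 120 min; measure: % activation between DMSO and enzyme-spiked controls; repeats: single replicate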
Arr AP2 block: inhibitors of beta-arrestin/AP2 binding, primary screen, biochemical, GPCR trafficking, flow cytometry. FITC-arrestin peptide / GST-AP2 beads; AP2 beta2 appendage carries R879A mutation. AID 504490, 2011. beta-arrestin 1 C-terminal peptide binding to AP2 beta2-adaptin appendage (human). 340,000 compounds, 0.31% hits. inhibition, % at 10 µM;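 active = inhibition above a set limit, near 3 SD of compounds lacking own fluorescence, cut at about 54% in these data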;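 also: plate controls were DMSO wells for no effect and 5 µM unlabelled arrestin peptide for full effect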
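system = GST-tagged AP2 beta2-adaptin appendage (R879A) on 4 µm glutathione beads | reagent = FITC-labelled arrestin peptide probe, 50 nM final | schedule = compound with beads 12 min RT, then probe 1 h RT | signal = HyperCyt-sampled flow cytometry, FL1 channel, ex 488/em 535 nm | read-out = percent response from loss of bead-bound FITC fluorescence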
PLCg1 ctr: PLC-gamma1 enzyme inhibitors, counter-screen for PLC-beta3 inhibitor project, biochemical, fluorescence. shares compounds with PLCg1 inh. purified PLC-gamma1, fluorogenic substrate. inhibition, % at 12.3 µM. 3,300 compounds, 3.1% hits
PLCbeta3 conf: PLC-beta3 inhibitor confirmation, biochemical, fluorescence, purified enzyme | fluorogenic substrate fluorescence | shares compounds with PLCg1 inh | 3,300 compounds, 1% hits | inhibition, % at 12.3 µM; in the data active = inhibition above about 11%
* = called active by the depositor; nt = no result shown. The list is not random: actives were taken first. Their share in the collection is about 1.9%. Rule as the data show it, unless noted: active = inhibition above about 9.5%; inactive = the rest.

SMILES	HGIII-sPLA2 inh	PLC-beta3 inh	PLCg1 inh	procasp7 counter	procasp3 activ	Arr AP2 block	PLCg1 ctr	PLCbeta3 conf
CCN(CC)S(=O)(=O)c1cccc(C(=O)NC(Cc2c[nH]c3ccccc23)c2nnc3n2CCC3)c1 (stereo not drawn)	-73	1	2	6	2	-7	nt	nt
COc1cccc(NC(=O)C(Sc2nnc(Nc3ccccc3C)s2)c2ccccc2)c1 (stereo not drawn)	-17	4	10.0*	-5	4	-1	8	1
O=C(Nc1cccc([N+](=O)[O-])c1)Nc1cccc([N+](=O)[O-])c1	9	-2	0	7	8	12	nt	nt
Cc1nc(SCC(C)C)[nH]c(=O)c1Cc1ccccc1	-5	-1	-1	-3	-6	7	nt	nt
Cc1noc(C)c1COc1ccccc1C(=O)NNC(=O)c1ccccc1	-1	9	11*	6	-2	-10	-1	1
CC1(C)N=C(N)N=C(N)N1c1ccccc1	9	6	2	0	-1	-6	nt	nt
COC(=O)Nc1cc([N+](=O)[O-])ccc1OC	8	4	10.0*	6	-3	6	0	5
O=C(N[C@H](C(=O)N1CCC[C@H]1C(=O)NCc1ccccc1)c1ccccc1)c1ccccc1	4	1	1	nt	nt	nt	nt	nt
OCCCc1nc2ccccc2n1CCCCOc1ccccc1	-13	-2	11*	20	2	4	-3	-5
CC1CCCN(c2nc3c(c(=O)n(C)c(=O)n3C)n2CCSc2nc3ccccc3o2)C1 (stereo not drawn)	-4	0	10*	2	-1	-3	-4	-1
COc1ccc(NC(=O)c2cc(-c3ccc(OC)c(OC)c3)on2)cc1OC	8	10	10.0*	10	14	18	-155	-194
COc1ccc(S(=O)(=O)N2CCCC(C(=O)Nc3ccc(OC)c(OC)c3)C2)cc1 (stereo not drawn)	-9	2	1	13	-3	4	nt	nt
CCCC(=O)NC(c1ccco1)c1cc([N+](=O)[O-])c2cccnc2c1O (stereo not drawn)	11	4	14*	-14	-8	18	0	-4
COc1ccc(S(=O)(=O)NCCCN2CCCC2=O)c(OC)c1	0	-8	1	7	0	4	nt	nt
CC(C)Cc1cc(C(=O)Nc2cc(C(F)(F)F)ccc2Cl)no1	7	3	12*	2	-5	-6	-6	-4
CC(C)C[C@@H](CO)N1Cc2nnn(Cc3ccccc3)c2-c2ccccc2S1(=O)=O	-2	5	-2	nt	nt	nt	nt	nt
CCCCc1n[nH]c2c1/C(=N/O)CC(C)(C)C2	-1	1	1	-1	8	3	nt	nt
CC(C)C[C@H](NC1(C(=O)NCCc2c[nH]c3ccccc23)CCC1)C(=O)NCCCc1ccccc1	-43	7	13*	nt	nt	nt	-7	-4
CCCCOC(=O)CSc1nc2c(c(=O)[nH]c(=O)n2C)n1C/C=C(\C)Cl	7	6	13*	-11	-13	-2	2	3
O=C1/C(=C\c2cccs2)SC(=S)N1C1CCS(=O)(=O)C1 (stereo not drawn)	6	0	9.8*	-21	-19	8	-1	0
CC1Cn2c(CCc3ccccc3)nnc2S1 (stereo not drawn)	2	-2	0	6	-5	35	nt	nt
FC(F)(F)c1ccccc1N/N=C/c1cccnc1	6	-3	10*	-2	1	23	1	-2
O=C(C1CCCN1S(=O)(=O)c1ccc([N+](=O)[O-])cc1)N1CCN(c2ccccc2)CC1 (stereo not drawn)	8	-2	2	nt	nt	nt	nt	nt
CC(C)C[C@@H](CN1CCC[C@@H]1CN1C(=O)C(=O)NC[C@@H]1Cc1ccccc1)N1C[C@H](Cc2ccccc2)N(CC2CCCCC2)C(=O)C1=O	0	2	4	nt	nt	nt	nt	nt
C=CCN1[C@H](C#N)[C@@H](c2ccc(C#Cc3ccccc3OC)cc2)[C@H]1CO	4	-78	-61	nt	nt	nt	nt	nt
SMILES	HGIII-sPLA2 inh	PLC-beta3 inh	PLCg1 inh	procasp7 counter	procasp3 activ	Arr AP2 block	PLCg1 ctr	PLCbeta3 conf
CCOC(=O)c1ccccc1NC(=O)CN(c1ccccc1OC)S(C)(=O)=O	4	11*	7	-3	-4	26	-3	-6
O=C1CCCN1c1ccc(S(=O)(=O)N2CCCCC2)cc1[N+](=O)[O-]	-1	3	3	0	-3	13	nt	nt
CCN(Cc1cn(Cc2ccccc2)nn1)S(=O)(=O)c1ccccc1Br	-3	2	0	nt	nt	nt	nt	nt
Cc1cc(C)c(OCCCCN(C)Cc2ccccc2)c(C)c1	-15	1	13*	-3	8	-6	-3	1
CC(=O)c1c(C)nn(C(=O)N2CCOCC2)c1C	10	15*	8	10	6	-8	-7	-4
CC1CCCN(c2nc3c(c(=O)[nH]c(=O)n3C)n2CCSc2nc3ccccc3o2)C1 (stereo not drawn)	2	3	1	4	2	2	nt	nt
COc1ccc(S[C@]2(C(=O)N3CCN(c4ncccn4)CC3)CC(=O)N(c3ccsc3)[C@@H]2c2ccc(OC)cc2)cc1	-1	-4	0	nt	nt	nt	nt	nt
O=C1CS(=O)(=O)c2ccccc2N1	3	-4	24*	5	1	2	21*	2
CC(C)Nc1nc(NC(C)C)nc(Nn2cnnc2)n1	-1	5	1	4	-1	20	nt	nt
CSc1nc(C)c(Cc2ccccc2)c(=O)[nH]1	4	0	11*	9	6	-22	-11	-3
O=C(NCC(c1ccccc1)c1ccccc1)[C@H](Cc1c[nH]c2ccccc12)NC1(C(=O)NC2CCCCC2)CCC1	-70	7	10*	nt	nt	nt	-3	-1
CCN(c1ccccc1)S(=O)(=O)c1ccc(OCc2c(C)noc2C)cc1	-18	2	2	1	4	-2	nt	nt

Source: PubChem BioAssay (several laboratories)
